Measured values from ChEMBL document CHEMBL1121898, “Potential antiestrogens. Synthesis and evaluation of mammary tumor inhibiting activity of 1,2-dialkyl-1,2-bis(3'-hydroxyphenyl)ethanes” (1981).

How the values were obtained:
Rattus norvegicus [1] = organism: Rattus norvegicus; assay: Complete remission of DMBA-induced hormone-dependent mammary carcinoma tumors in ovariectomised rats; assay type: functional
How it was run: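 Female SD rats bearing DMBA-induced, hormone-dependent mammary adenocarcinoma, with at least one tumor >140 mm², were grouped in tens. Dosing was sc per kg body weight: a single dose daily Monday–Thursday and a double dose Friday. Ovariectomy served as the comparison arm. Complete remission was defined as a tumor no longer palpable. Body weight and tumor area changes were also recorded.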

Rattus norvegicus [2] = organism: Rattus norvegicus; assay: Progression of DMBA-induced hormone-dependent mammary carcinoma tumors in rats at 2.25 mg; assay type: functional
[3] = molecular target: T1, Estrogen receptor (Mus musculus) (UniProt O08537+P19785); assay: Estrogenic activity in uterotrophic test in mice at 3 ug; assay type: functional
How it was run: (§1)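 Uterine growth stimulation in immature female NMRI mice, 20 days old (14.5 ± 1.2 g), 10 per group. Test compound in 0.1 mL olive oil was given sc daily for 3 days. Uteri were excised 24 h after the final injection and weighed. Effect is reported as mean ± SD.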

Rattus norvegicus [4] = organism: Rattus norvegicus; assay: Percent change in DMBA-induced hormone-dependent mammary carcinoma tumor area at 2 mg after 28 days; assay type: functional
How it was run: (§2)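 DMBA-induced, hormone-dependent mammary adenocarcinoma in SD rats. Rats bearing at least one tumor >140 mm² were placed in groups of ten. Compound was given sc as a single dose (mg/kg) daily Monday–Thursday and a double dose on Friday. Tumors were counted at the start and as new tumors; responses were scored as complete remission (not palpable), partial remission (≥50% reduction), no change or progression. Tumor area and body weight were recorded as % change.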

Rattus norvegicus [5] = organism: Rattus norvegicus; assay: Percent unchanged tumor size of DMBA-induced hormone-dependent mammary carcinoma tumors in rats at 4 mg; assay type: functional
Rattus norvegicus [6] = organism: Rattus norvegicus; assay: Percent change in DMBA-induced hormone-dependent mammary carcinoma tumor area at 1 mg after 28 days; assay type: functional; how it was run: as §2
[7] = molecular target: T1, Estrogen receptor (Mus musculus); assay: Estrogenic activity in uterotrophic test in mice at 24 ug (experiment 2); assay type: functional; how it was run: as §1
[8] = molecular target: T1, Estrogen receptor (Mus musculus); assay: Estrogenic activity in uterotrophic test in mice at 0 ug (experiment 1); assay type: functional; how it was run: as §1
[9] = molecular target: T1, Estrogen receptor (Mus musculus); assay: Antiestrogenic activity in uterotrophic test in mice at 2.5 ug (experiment 1)

T1 sequence (O08537 whole entry, looked up): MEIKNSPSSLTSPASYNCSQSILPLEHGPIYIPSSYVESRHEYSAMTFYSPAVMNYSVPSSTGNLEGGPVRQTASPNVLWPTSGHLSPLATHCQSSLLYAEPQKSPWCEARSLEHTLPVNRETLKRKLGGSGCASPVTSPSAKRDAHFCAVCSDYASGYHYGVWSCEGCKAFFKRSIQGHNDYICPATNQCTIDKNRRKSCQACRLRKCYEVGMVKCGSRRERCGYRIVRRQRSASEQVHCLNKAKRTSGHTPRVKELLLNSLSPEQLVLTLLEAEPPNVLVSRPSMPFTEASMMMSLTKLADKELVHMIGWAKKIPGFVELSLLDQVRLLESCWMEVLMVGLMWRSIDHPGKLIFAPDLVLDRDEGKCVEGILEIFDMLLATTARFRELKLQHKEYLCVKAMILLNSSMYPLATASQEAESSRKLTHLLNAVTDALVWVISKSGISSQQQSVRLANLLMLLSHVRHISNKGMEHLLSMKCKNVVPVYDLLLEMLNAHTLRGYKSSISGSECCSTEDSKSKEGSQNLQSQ
T1 sequence (P19785 whole entry, looked up): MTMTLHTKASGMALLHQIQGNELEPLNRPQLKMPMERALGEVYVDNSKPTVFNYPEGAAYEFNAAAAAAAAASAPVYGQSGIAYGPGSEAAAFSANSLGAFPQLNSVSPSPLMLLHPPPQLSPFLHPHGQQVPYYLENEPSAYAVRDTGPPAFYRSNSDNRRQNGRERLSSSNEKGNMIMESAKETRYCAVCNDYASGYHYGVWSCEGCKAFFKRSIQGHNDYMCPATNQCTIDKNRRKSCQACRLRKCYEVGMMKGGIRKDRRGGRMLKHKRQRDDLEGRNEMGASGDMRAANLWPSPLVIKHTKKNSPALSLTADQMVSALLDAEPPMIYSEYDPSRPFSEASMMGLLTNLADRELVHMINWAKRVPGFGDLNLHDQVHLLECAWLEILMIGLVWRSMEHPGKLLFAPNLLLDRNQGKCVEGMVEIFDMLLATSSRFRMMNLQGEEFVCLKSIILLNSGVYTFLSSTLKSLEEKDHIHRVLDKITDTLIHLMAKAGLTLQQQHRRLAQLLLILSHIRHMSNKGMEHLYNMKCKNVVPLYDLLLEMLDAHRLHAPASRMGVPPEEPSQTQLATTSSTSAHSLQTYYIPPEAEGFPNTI

Effect [3]	Effect [7]	Effect [8]	% inhibition [9]	Structure (SMILES)	Tumors (Rattus norvegicus [1])	Tumors (Rattus norvegicus [2])	Change (Rattus norvegicus [4])	Tumors (Rattus norvegicus [5])	Change (Rattus norvegicus [6])
13.6				CCCC(c1cccc(O)c1)C(CCC)c1cccc(O)c1 (centres undefined)	90%	54%			
	18.5	10.7	27%	CCC(c1cccc(O)c1)C(CC)c1cccc(O)c1 (stereo in doubt; 20)			11%	19%	47%
